Measured values from ChEMBL document CHEMBL1155163, “Deoxyribonucleoside kinases activate nucleoside antibiotics in severely pathogenic bacteria” (Antimicrob Agents Chemother, 2007).
Values after ≈ are worked out from the molar mass of the structure shown. Active and inactive are the calls of the source. No cut-off for these calls is given here.

Key:
[1] = test system: Escherichia coli; test: Antimicrobial activity against Escherichia coli ATCC 25922 after 20 hrs; assay type: functional; conditions: ATCC 25922, 20 h
Procedure, shortened: (§1)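 Organisms taken from overnight Columbia blood agar, adjusted to McFarland 0.5 in 0.9% NaCl, diluted a further 10-fold, then spotted on Mueller-Hinton agar containing graded nucleoside analog concentrations. Incubated 20 h at 37°C. MIC is the lowest concentration fully inhibiting growth, judged visually.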

[2] = test system: Staphylococcus aureus; test: Antimicrobial activity against Staphylococcus aureus ATCC 29213 after 20 hrs; assay type: functional; conditions: ATCC 29213, 20 h; procedure, shortened: as §1
[3] = test system: Streptococcus sp.; test: Antimicrobial activity against Streptococcus sp. 07686-2 after 20 hrs; assay type: functional; procedure, shortened: as §1
[4] = test system: Staphylococcus aureus; test: Antimicrobial activity against Staphylococcus aureus CCM 885 after 20 hrs; assay type: functional; conditions: CCM 885, 20 h; procedure, shortened: as §1
[5] = test system: Streptococcus sp.; test: Antimicrobial activity against Streptococcus sp. 07706-1 after 20 hrs; assay type: functional; procedure, shortened: as §1
[6] = test system: Streptococcus sp.; test: Antimicrobial activity against Streptococcus sp. 07941-1 after 20 hrs; assay type: functional; procedure, shortened: as §1
[7] = test system: Streptococcus pyogenes; test: Antibacterial activity against exponentially growing Streptococcus pyogenes AP1 at 0.2 ug/ml after 3 hrs by viable count susceptibility assay; assay type: functional, organism-based
Procedure, shortened: (§2)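 Cells grown overnight in Todd-Hewitt broth at 37°C with 5% CO2, subcultured to OD620 0.4, washed twice and diluted 1,000-fold in 10 mM Tris-HCl pH 7.5, 5 mM glucose, 10% Todd-Hewitt. Stopped with ice-cold buffer; duplicate plating on Todd-Hewitt agar for viable counts.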

[8] = test system: Escherichia coli; test: Antibacterial activity against […] kinase-deficient Escherichia coli KY895 expressing Staphylococcus aureus recombinant deoxyadenosine kinase; assay type: functional
[9] = test system: Streptococcus pyogenes; test: Antibacterial activity against 2.5 x 10^6 CFU Streptococcus pyogenes AP1-infected BALB/c mouse assessed as protection against bacterial dissemination in spleen at 100 ug, ip administered 6 hrs after bacterial infection and measured after 24 hrs postinfection; assay type: functional, organism-based
[10] = test system: Escherichia coli; test: Antibacterial activity against […] kinase-deficient Escherichia coli KY895 expressing Streptococcus pyogenes recombinant deoxyadenosine kinase; assay type: functional
[11] = test system: Streptococcus pyogenes; test: Antibacterial activity against 1 x 10^7 CFU Streptococcus pyogenes AP1-infected BALB/c mouse assessed as survival at 100 ug, ip after 5 days; assay type: functional
Procedure, shortened: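 Adult female BALB/c mice (~20 g), six per group, given ip 1 x 10^7 CFU of mid-exponential S. pyogenes AP1 (OD620 0.5, washed, in PBS). 6 h later, ip 100 µg drug or 100 µl PBS. Survival followed at regular intervals. Survivors sacrificed at 5 days. Inoculum checked by blood-agar colony counts.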

[12] = test system: Staphylococcus aureus; test: Antibacterial activity against exponentially growing Staphylococcus aureus ATCC 29213 at 0.002 ug/ml after 3 hrs by viable count susceptibility assay; assay type: functional, organism-based; procedure, shortened: as §2
[13] = test system: Streptococcus pyogenes; test: Antimicrobial activity against Streptococcus pyogenes AP1 after 20 hrs; assay type: functional; conditions: AP1, 20 h; procedure, shortened: as §1
[14] = test system: Escherichia coli; test: Antibacterial activity against […] kinase-deficient Escherichia coli KY895 expressing Staphylococcus aureus recombinant thymidine kinase; assay type: functional
[15] = test system: Escherichia coli; test: Antibacterial activity against […] kinase-deficient Escherichia coli KY895 expressing Streptococcus pyogenes recombinant thymidine kinase; assay type: functional
[16] = test system: Escherichia coli; test: Antibacterial activity against […] kinase-deficient Escherichia coli KY895 expressing Staphylococcus aureus recombinant deoxyguanosine kinase; assay type: functional, organism-based
[17] = substrate: Nc1ccn([C@@H]2O[C@H](CO)[C@@H](O)C2(F)F)c(=O)n1; test: (§3) Activity of Staphylococcus aureus CCM 885 recombinant deoxyadenosine kinase
Procedure, shortened: (§4)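 Recombinant S. aureus kinase cut from a GST fusion (pGEX-2T, E. coli BL21) by thrombin. Initial velocities taken from four time samples in a DE-81 filter-paper assay with tritiated substrates at varied concentrations. Fits by nonlinear regression to Michaelis-Menten, or to the substrate-inhibition equation where needed.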

[18] = substrate: Nc1ccn([C@H]2C[C@H](O)[C@@H](CO)O2)c(=O)n1; test: as §3; procedure, shortened: as §4
[19] = substrate: Nc1ncnc2c1ncn2[C@H]1C[C@H](O)[C@@H](CO)O1; test: as §3; procedure, shortened: as §4
[20] = substrate: Nc1ccn([C@@H]2O[C@H](CO)[C@@H](O)C2(F)F)c(=O)n1; test: (§5) Ratio of kcat to Km for Staphylococcus aureus CCM 885 recombinant deoxyadenosine kinase; procedure, shortened: as §4
[21] = substrate: Nc1ccn([C@H]2C[C@H](O)[C@@H](CO)O2)c(=O)n1; test: as §5; procedure, shortened: as §4
[22] = substrate: Nc1ncnc2c1ncn2[C@H]1C[C@H](O)[C@@H](CO)O1; test: as §5; procedure, shortened: as §4
[23] = substrate: Nc1nc(O)c2ncn([C@H]3C[C@H](O)[C@@H](CO)O3)c2n1; test: Activity of Staphylococcus aureus CCM 885 recombinant deoxyguanosine kinase; procedure, shortened: as §4
[24] = substrate: Nc1nc(O)c2ncn([C@H]3C[C@H](O)[C@@H](CO)O3)c2n1; test: Ratio of kcat to Km for Staphylococcus aureus CCM 885 recombinant deoxyguanosine kinase; procedure, shortened: as §4
[25] = substrate: Cc1cn([C@H]2C[C@H](N=[N+]=[N-])[C@@H](CO)O2)c(=O)[nH]c1=O; test: (§6) Activity of Staphylococcus aureus CCM 885 recombinant thymidine kinase
Procedure, shortened: (§7)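 GST-fused SaTK expressed in E. coli BL21 (100 µM IPTG, 6 h at 25°C), purified on glutathione-Sepharose and cleaved from GST with thrombin. Initial velocities from four time samples, DE-81 filter-paper assay with tritium-labeled deoxyribonucleoside substrates at various concentrations. Michaelis-Menten nonlinear regression.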

[26] = substrate: Cc1cn([C@H]2C[C@H](O)[C@@H](CO)O2)c(=O)[nH]c1=O; test: as §6; procedure, shortened: as §7
[27] = substrate: Cc1cn([C@H]2C[C@H](N=[N+]=[N-])[C@@H](CO)O2)c(=O)[nH]c1=O; test: (§8) Ratio of kcat to Km for Staphylococcus aureus CCM 885 recombinant thymidine kinase; procedure, shortened: as §7
[28] = substrate: Cc1cn([C@H]2C[C@H](O)[C@@H](CO)O2)c(=O)[nH]c1=O; test: as §8; procedure, shortened: as §7

Molecule | MIC [1] | MIC [2] | MIC [3] | MIC [4] | MIC [5] | MIC [6] | also measured
Nc1nc(Cl)nc2c1ncn2[C@H]1C[C@H](O)[C@@H](CO)O1 [CLADRIBINE] | > 100 µM | > 100 µM | 100 µM (≈ 28.6 µg/mL) | > 100 µM | 100 µM (≈ 28.6 µg/mL) | 100 µM (≈ 28.6 µg/mL) | 
Nc1ccn([C@@H]2O[C@H](CO)[C@@H](O)[C@@H]2O)c(=O)n1 [CYTARABINE] | > 1000 µM | > 1000 µM | > 1000 µM | > 1000 µM | > 1000 µM | > 1000 µM | 
CCc1cn([C@H]2C[C@H](O)[C@@H](CO)O2)c(=O)[nH]c1=O [EDOXUDINE] | > 316 µM | > 316 µM | > 316 µM | > 316 µM | > 316 µM | > 316 µM | 
O=c1[nH]c(=O)n([C@H]2C[C@H](O)[C@@H](CO)O2)cc1F [FLOXURIDINE] | 1 µM (≈ 0.246 µg/mL) | 0.01 µM (≈ 0.00246 µg/mL) | 10 µM (≈ 2.46 µg/mL) | 0.00316 µM (≈ 0.000778 µg/mL) | 0.316 µM (≈ 0.0778 µg/mL) | 0.1 µM (≈ 0.0246 µg/mL) | 
Nc1nc(F)nc2c1ncn2[C@@H]1O[C@H](CO)[C@@H](O)[C@@H]1O [FLUDARABINE] | > 100 µM | > 100 µM | > 100 µM | > 100 µM | > 100 µM | > 100 µM | 
Nc1ccn([C@@H]2O[C@H](CO)[C@@H](O)C2(F)F)c(=O)n1 [GEMCITABINE] | > 1000 µM | 0.1 µM (≈ 0.0263 µg/mL) | 0.1 µM (≈ 0.0263 µg/mL) | 0.1 µM (≈ 0.0263 µg/mL) | 0.0316 µM (≈ 0.00832 µg/mL) | 0.01 µM (≈ 0.00263 µg/mL) | Activity [7]: Active; MIC [8]: 1 nM; Activity [9]: Active; MIC [10]: 0.0316 µM; Activity [11]: 83%; Activity [12]: Active; MIC [13]: 0.1 µM (≈ 0.0263 µg/mL); Activity [14]: inactive; Activity [15]: inactive; Activity [16]: inactive
Cc1cn([C@H]2C[C@H](N=[N+]=[N-])[C@@H](CO)O2)c(=O)[nH]c1=O [ZIDOVUDINE] | 10 µM (≈ 2.67 µg/mL) | > 316 µM | > 316 µM | > 316 µM | > 316 µM | 316 µM (≈ 84.4 µg/mL) | Activity [8]: inactive; Activity [10]: inactive; MIC [14]: 0.0316 µM; MIC [15]: 0.01 µM; Activity [16]: inactive
Deoxyadenosine kinase (Staphylococcus aureus), Q0H0H0 (protein) MNNYGIPQNAIITIAGTVGVGKSTLTQALADKLNFKTSFENVEHNPYLDKFYSDFERWSFHLQIYFLAERFKEQKRMFEYGGGFVQDRSIYEDVDIFAKMHEEEGTMSKEDFKTYSDLFNAMVMTPYFPKPDVMIYLECNYDEVIDRIIERGREMEINTDPEYWKKLFKRYDDWINSFNACPVVRININEYDIHKDPESLNPMINKIARIIQTYRQVDTR |  |  |  |  |  |  | Km [17]: 192 µM; Vmax [17]: 0.43 U/mg; kcat [17]: 0.19 s⁻¹; Km [18]: 34.4 µM; Vmax [18]: 1.3 U/mg; kcat [18]: 0.56 s⁻¹; Km [19]: 29.2 µM; Vmax [19]: 4.1 U/mg; kcat [19]: 1.82 s⁻¹; kcat/Km [20]: 9.81 ×10² /M/s; kcat/Km [21]: 1.62 ×10⁴ /M/s; kcat/Km [22]: 6.22 ×10⁴ /M/s
Deoxyguanosine kinase (Staphylococcus aureus), Q0H0G8 (protein) MNKPFIAIEGPIGVGKSSLAHKLSQTLDFYEEKEIITENPFLSDFYEDISKWSFQTEMFFLCNRYKQFQDVTQLNQGVVSDYHIHKNKIFAKNTLSSVEFQKFSKIYDILTEDMIMPNMIIFLDADLDVLKSRIAKRNRSFEHQIEDEYLLKLKKDYREYYESLQSNGSNVVLIDTTSIDFLKNEQDYEDILHIILPMIGDITNE |  |  |  |  |  |  | Km [23]: 1.1 µM; Vmax [23]: 1.4 U/mg; kcat [23]: 0.57 s⁻¹; kcat/Km [24]: 5.17 ×10⁵ /M/s
Thymidine kinase (Staphylococcus aureus), Q0H0G9 (protein) MYETYHSGWIECITGSMFSGKSEELIRRLRRGIYAKQKVVVFKPAIDDRYHKEKVVSHNGNAIEAINISKASEIMTHDLTNVDVIGIDEVQFFDDEIVSIVEKLSADGHRVIVAGLDMDFRGEPFEPMPKLMAVSEQVTKLQAVCAVCGSSSSRTQRLINGKPAKIDDPIILVGANESYEPRCRAHHIVAPSDNNKEEL |  |  |  |  |  |  | Km [25]: 11.6 µM; Vmax [25]: 4 U/mg; kcat [25]: 1.48 s⁻¹; Km [26]: 2.8 µM; Vmax [26]: 1.2 U/mg; kcat [26]: 0.44 s⁻¹; kcat/Km [27]: 1.29 ×10⁵ /M/s; kcat/Km [28]: 1.6 ×10⁵ /M/s
